A selection: hits, their analogues and other compounds. The true share with any hit is near 11%.
WT yeast gro inh – growth inhibition of WT yeast, mitochondrial fusion screen | mitochondrial fusion phenotypic screen, WT strain | inhibition, % at 10 µM | 2.1% of 190,000 active; in the data active = inhibition above about 58%; tested in S. cerevisiae
Diaphorase act – activates diaphorase or chemically reduces, flagging diaphorase assay artifacts | Diaphorase/resazurin coupled assay, resorufin fluorescence, 16 min; active compounds read high; 1 = vehicle wells, 0 = NADH-free wells | activation factor at 20 µM | 0.005% of 190,000 active;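 active = diaphorase activity raised at least twofold by the compound at 20 µM; inactive = activation factor below 2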
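Material: bacterial diaphorase enzyme (C. kluyveri); amount: enzyme 0.07 U/mL final; reagent: NADH substrate 0.114 mM plus resazurin dye 0.1 mM, final; doses: single compound dose of 20 µM, 1% DMSO final; timing: 16 min enzyme reaction, ambient temperature; measured by: fluorescence of resorufin, 544 nm excitation, 590 nm emission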
Diaphorase inh – inhibits diaphorase or chemically oxidizes, flagging diaphorase assay artifacts; diaphorase resazurin-to-resorufin fluorescence, NADH, 16 min; bacterial (C. kluyveri) enzyme, not human; inhibition, % at 20 µM; 0.69% of 190,000 active;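 active = primary screen inhibition at 20 µM above a set limit, cut at about 50% in these data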;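 also: plate controls were DMSO with full reaction for no effect and wells lacking NADH for full effect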
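Assay system: diaphorase enzyme from Clostridium kluyveri. Quantity: enzyme working solution with 0.14 U/mL diaphorase. Schedule: reaction incubation of 16 min at room temperature. Technique: resorufin fluorescence, excitation 544 nm, emission 590 nm. Controls: No-NADH positive control and DMSO neutral control.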
G6PDH CS – L. mesenteroides G6PDH inhibition counter-screen; Purified L. mesenteroides G6PDH, diaphorase/resazurin coupled fluorescence, 45 min; 0.12% of 200,000 active; inhibition, % at 5 µM
L major viab – Leishmania major promastigote growth inhibition; Leishmania major promastigotes, resazurin fluorescence viability; inhibition, % at 10 µM; 9% of 200,000 active; AID 1063;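 also: promastigotes grown with compound for 44 hours at 28 °C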
* hit, by the source's call; . = not tested or not shown. Rule as the data show it, unless noted: active = inhibition above about 50%; inactive = the rest.

SMILES	WT yeast gro inh	Diaphorase act	Diaphorase inh	G6PDH CS	L major viab
COc1ccc(C(NC(C)=O)c2cc(Cl)c3cccnc3c2O)cc1OC (centres undefined)	-8	0.3	66*	10	23
O=C(O)c1ccc(-c2nc(-c3ccccc3)c(-c3ccccc3)[nH]2)cc1	14	0.9	8	0	89*
CCn1nnnc1SCC(=O)N1c2ccccc2CCc2ccccc21	6	1	3	-4	53*
COc1ccccc1C(=O)NC(CCSC)C(=O)NC1CCCCCC1 (centres undefined)	-2	0.9	12	-2	3
COc1nc2ccc(C)cc2cc1-c1noc(-c2ccccc2)n1	9	0.8	23	-2	-6
CCc1c(C)c(C#N)c2nc3ccccc3n2c1NCc1ccccn1	-21	0.7	35	16	26
COc1cccc(/C=N/NC(=O)c2c(-c3ccccc3)noc2C)c1O	27	0.8	20	3	95*
COc1ccc(/C=N/NC(=O)c2cccc(COCC(F)(F)C(F)F)c2)cc1	-5	0.8	17	-6	-1
N#CC1(c2ccccc2)CCCN1C(=O)c1ccc(Br)cc1 (centres undefined)	14	0.9	10	3	24
CCC(Sc1nc2cc(OC)c(OC)cc2c(=O)n1CCc1ccc(OC)c(OC)c1)C(=O)NCCOC (centres undefined)	-8	1	2	-6	80*
CCN(CC)S(=O)(=O)c1cccc(-c2n[nH]c(=S)n2/N=C/c2ccc(Br)cc2)c1	12	0.9	9	-5	-13
Cc1cccc(-n2c(C)cc(C=C(C#N)C#N)c2C)c1	0	0.9	5	10	62*
CCOC(=O)CSc1nnc(CNC(=O)c2ccc(OC)cc2)n1C1CCCCC1	-12	0.9	10	5	-3
Cc1ccc(OCC(=O)N2CCCCCC2)c(C)c1	15	0.9	15	-2	2
S=c1[nH]nc(-c2ccc3ccccc3n2)n1-c1cc(Cl)cc(Cl)c1	60*	0.9	6	-12	29
CC(C)c1ccc(NC(=O)NC2CCN(CC(=O)Nc3cccc4ccccc34)CC2)cc1	9	0.8	24	-2	58*
CC1(C)CC(=O)C(C=Nc2ccccc2Sc2ccccc2)=C(O)C1	14	0.8	22	1	71*
CC(=O)N(Cc1ccc(F)cc1)C1=C(NCCc2ccccc2)C(=O)c2ccccc2C1=O	83*	0.5	49	50*	100*
O=C(CSc1ccc(-c2ccccn2)nn1)c1ccc(F)cc1	39	0.4	58*	-3	23
COc1ccc(Nc2cc(C)c3ccccc3n2)cc1	13	0.9	14	16	83*
O=C(Nc1ccccc1)C1=C[C@H](C2CCCCC2)C[C@H](OCc2ccc(CO)cc2)O1	40	0.6	37	10	38
OC(CSc1ccccc1Cl)CN1CCN(c2ccccc2F)CC1 (centres undefined)	46	0.7	26	-29	64*
Cc1ccc(NC2=C/C(=N/S(=O)(=O)c3cccs3)c3ccccc3C2=O)cc1C	6	0.9	11	32	82*
Cc1ccccc1C(=O)NC(=S)Nc1ccc(Cc2ccncc2)cc1	-25	1	-2	7	53*
COc1ccc(CCNC(=O)COc2ccc(N(C)S(=O)(=O)c3ccc(Cl)cc3)cc2)cc1	8	0.8	15	0	97*
SMILES	WT yeast gro inh	Diaphorase act	Diaphorase inh	G6PDH CS	L major viab
CCCCN(C)C(=O)c1sc2ncn(CC)c(=O)c2c1C	-1	0.9	6	15	-5
Cc1ccc(C)c(OCC(O)CN2CCN(CCN3C(=O)c4cccc5cccc(c45)C3=O)CC2)c1 (centres undefined)	28	1	3	18	100*
Cc1ccc(NC(=O)CSc2nc3ccccc3c(=O)n2CCCC(=O)N2CCCC2)cc1	16	0.8	21	1	28
CC1CC(C)(C)N2C(=O)C3(Nc4ccccc4S3)c3cccc1c32 (centres undefined)	67*	0.9	12	7	32
COc1cc(/C=C2/C(=O)NN(c3cccc(C)c3)C2=O)cc([N+](=O)[O-])c1O	1	0.6	39	14	-14
CC1=C(C(=O)Nc2nc3ccccc3s2)C(c2ccco2)C(C#N)=C(SCC(=O)NC2CCCCC2)N1 (centres undefined)	0	0.9	9	5	73*
COc1ccccc1C(=O)C1CCCN(C(=O)c2snnc2C)C1 (centres undefined)	-6	0.9	7	7	-3
COC(=O)c1ccc(CN2CCN(CCc3ccccc3)C(CCO)C2)cc1 (centres undefined)	3	1.1	-14	7	91*
CCOc1ccc(NC(=O)COC(=O)C23CC4CC(CC(C4)C2)C3)c([N+](=O)[O-])c1	22	0.8	22	-17	-2
Cn1c(CN2CCN(c3ccc(Cl)cc3)CC2)nc2ccccc21	17	0.8	21	14	12
COc1ccc2nc3oc(C(=O)NC4CCN(Cc5ccccc5)CC4)cc3cc2c1	21	1.1	-5	9	100*
CCCCN(Cc1cc2ccccc2[nH]c1=O)C(=O)c1ccccn1	5	1	-3	3	-1
CC(C)C[C@H](NC(=O)OC(C)(C)C)c1nnc(SCc2cccc(F)c2)o1	22	0.9	14	19	69*
CC(=O)Nc1cc(C(=O)NCc2ccco2)ccc1Sc1ccc(C)cc1	8	0.9	12	10	75*
C/C(CCC(C)C)=N\NC(=S)Nc1cc(S(=O)(=O)N2CCOCC2)ccc1N1CCOCC1	-14	0.8	23	7	27
CCN(CC)c1ccc(N=Nc2nn(C)c(C)c2[N+](=O)[O-])cc1	19	0.8	22	10	53*
COc1cccc(C(=O)N2CCOCC2)c1	-7	0.9	7	10	-3
COc1cc(-c2cc(C(=O)Nc3c(Cl)cc(Cl)cc3Cl)c3ccccc3n2)cc(OC)c1OC	28	0.8	19	0	81*
Cn1c(=O)c2c(nc(-n3ccnc3)n2Cc2ccc([N+](=O)[O-])cc2)n(C)c1=O	16	0.8	16	-16	37
C[C@H]1COC2=C1C(=O)C(=O)c1c2ccc2c1CCCC2(C)C	74*	0.7	26	43	8

Compound activity deposited in PubChem by several laboratories.
